# Published values from different studies.
# Lines come from different studies, so protocols differ.
# Read-out: cell growth or viability
SMILES,cell line,test,setting,quantity,result
CCOC(=O)c1cc(O)c(O)c(O)c1,MDBK,MTT,72 h,CC50,> 256 µg/mL
CC(C)(C)c1cc([N+](=O)[O-])cc(C=O)c1O,TZM-bl,resazurin,,CC50,> 12.5 µM
O=C1CCC(N2C(=O)c3cccc(NCc4cn(Cc5ccc(-c6nc7cc(-c8ccccc8)ccn7c6Nc6ccc(C(=O)O)cc6)cc5)nn4)c3C2=O)C(=O)N1 (centres unmarked),MCF7,,72 h,CC50,105 µM
Nc1ccn([C@@H]2O[C@H](CO)[C@@H](O)C2(F)F)c(=O)n1,MCF7,MTT,"2.5 µg/mL, 24 h",viability,51.3%
COc1cccc(C=NNC(=S)NN)c1OC,TZM-bl,resazurin,,CC50,> 12.5 µM
CCCCCCCCC(=O)OC[C@H]1O[C@@](C#N)(c2ccc3c(N)ncnn23)[C@H](O)[C@@H]1O,HEp-2,CCK-8,5 days,CC50,45.5 µM
CC(=O)OC[C@H]1O[C@@H]([S-])[C@H](OC(C)=O)[C@@H](OC(C)=O)[C@@H]1OC(C)=O.CCP(CC)CC.[Au+],THP-1,ATP luminescence,72 h,CC50,2.83 µM
NC(=O)c1ncn([C@@H]2O[C@H](CO)[C@@H](O)[C@H]2O)n1,HEp-2,CCK-8,5 days,CC50,176 µM
[N-]=[N+]=N[C@]1(CO)O[C@@H](n2ccc(N)nc2=O)[C@@H](F)[C@@H]1O,Calu-3,ATP luminescence,72 h,CC50,> 50 µM
CN(Cc1cn(Cc2ccc(-c3nc4cc(-c5ccccc5)ccn4c3Nc3ccc(C(=O)O)cc3)cc2)nn1)c1cccc2c1C(=O)N(C1CCC(=O)NC1=O)C2=O (centres unmarked),MCF7,,72 h,CC50,129 µM
N#C[C@@]1(c2ccc3c(N)ncnn23)O[C@H](COC(=O)C2CCC(F)CC2)[C@@H](O)[C@H]1O (some centres unmarked),HEp-2,CCK-8,5 days,CC50,53.3 µM
